Measured values taken from ChEMBL document CHEMBL1123465, “Buspirone analogues. 2. Structure-activity relationships of aromatic imide derivatives” (J Med Chem, 1986).
Calls of active or inactive are those of the source. The calls are words filed in the database; no cut-off is given here.

Legend:
[1] = target: D(2) dopamine receptor (Rattus norvegicus, UniProt P61169); test: Binding affinity at Dopamine receptor D2 in rat corpus striatum by displacing [3H]-spiperone.; format: tissue-based
Procedure, shortened: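 Washed membranes from male Sprague-Dawley rat corpora striata were preincubated 10 min at 37 °C in Hepes-KOH pH 7.4 buffer with NaCl, KCl, CaCl2, MgCl2, ascorbic acid and 10 μM pargyline. 20-50 μg protein was incubated with 100 pM [3H]spiperone for 15 min at 37 °C, in duplicate. Nonspecific binding was defined with 10 μM D-(+)-butaclamol. IC50 came from log-probit linear regression over 3-5 concentrations.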

[2] = tested on: Rattus norvegicus; test: Effective oral dose that conditioned avoidance response in rat; format: functional
Procedure, shortened: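 On day 10, trained rats (groups of 5-10) were given drug or vehicle by oral gavage and tested at the time of maximal activity. Responses over 30 min (11 trials at 3-min intervals) were pooled across dose levels to calculate the dose suppressing avoidance in 50% of animals (ED50).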

[3] = tested on: Rattus norvegicus; test: Effective oral dose that produce reversal of trifluoperazine-induced catalepsy in rat; format: functional
[4] = species on record: Rattus norvegicus; test: Maximum effective dose that causes vogel anticonflict effect when given through oral route; IA=Inactive; format: functional, organism-based
Procedure, shortened: (§1)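 Reverse day-night cycled rats were water deprived 24 h, bottle trained for 15 min, then deprived a further 23.5 h. Compound was given orally before testing, and licks were counted, with brief grid shocks after a set lick number. Activity meant more licking than controls (Student's t test, p < 0.05). Maximum dose examined was 20 mg/kg.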

[5] = species on record: Rattus norvegicus; test: Maximum effective dose that causes vogel anticonflict effect when given through oral route; format: functional; conditions: read-out: MED; procedure, shortened: as §1
[6] = tested on: Rattus norvegicus; test: Inhibition of dorsal raphe neuron firing when given iv; format: functional
[7] = tested on: Rattus norvegicus; test: Induction of serotonin syndrome when given po
[8] = species on record: Rattus norvegicus; test: Inhibition of dorsal raphe neuron firing; format: functional
[9] = species on record: Rattus norvegicus; test: Inhibition of induced serotonin syndrome; IA=Inactive; format: functional, organism-based

Chain of D(2) dopamine receptor (P61169 whole entry): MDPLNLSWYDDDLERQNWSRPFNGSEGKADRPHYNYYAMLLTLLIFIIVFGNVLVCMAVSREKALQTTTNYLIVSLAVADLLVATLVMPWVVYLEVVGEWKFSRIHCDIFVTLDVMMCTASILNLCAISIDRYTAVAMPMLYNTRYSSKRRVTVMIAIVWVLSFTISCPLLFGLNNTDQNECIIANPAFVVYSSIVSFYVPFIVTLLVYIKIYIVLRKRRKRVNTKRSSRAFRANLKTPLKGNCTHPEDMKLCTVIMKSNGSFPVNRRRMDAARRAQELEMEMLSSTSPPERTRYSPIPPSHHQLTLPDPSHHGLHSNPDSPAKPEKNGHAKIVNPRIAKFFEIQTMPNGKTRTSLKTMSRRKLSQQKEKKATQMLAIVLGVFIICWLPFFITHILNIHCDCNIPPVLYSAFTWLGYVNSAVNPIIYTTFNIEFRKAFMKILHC

Row | SMILES | IC50 [1] [nM] | ED50 [2] [mg/kg] | ED50 [3] [mg/kg] | MED [4] | minimal effective dose [5] [mg/kg] | ED50 [6] [mg/kg] | ED50 [7] [mg/kg] | ED50 [8] [mg/kg] | ED50 [9]
1 | CC1(c2ccccc2)CC(=O)N(CCCCN2CCN(c3ncccn3)CC2)C1=O.Cl (stereo not given) | > 1000 | 60 |  |  |  |  |  |  | 
2 | CC1(c2ccc(F)cc2)CC(=O)N(CCCCN2CCN(c3ncccc3C#N)CC2)C1=O (stereo not given) | 710 | 100 | 20 | inactive |  |  |  |  | 
3 | O=C1CC(c2ccccc2)(c2ccccc2)C(=O)N1CCCCN1CCN(c2ncccn2)CC1 | > 1000 | > 100 | > 20 |  | 10 |  |  |  | 
4 | CSc1nc(N2CCN(CCCCN3C(=O)c4ccccc4C3=O)CC2)ncc1F.Cl | > 1000 | > 100 | > 20 |  |  |  |  |  | 
5 | O=C1c2ccccc2C(=O)N1CCCCN1CCN(c2ncccn2)CC1 | > 1000 | 65 | 20 | inactive |  |  |  |  | 
6 | O=C1CC(c2ccccc2)(c2ccccc2)C(=O)N1CCCCN1CCN(c2nsc3ccccc23)CC1 | 230 | > 100 | > 20 |  |  |  |  |  | 
7 | Cl.O=C1CC2(CCc3ccccc32)C(=O)N1CCCCN1CCN(c2ncccn2)CC1 (stereo not given) | 1300 | 54 | 11.5 | inactive |  |  |  |  | 
8 | Cc1ccc(S(=O)(=O)O)cc1.O=C1CC2(CCCc3ccccc32)C(=O)N1CCCCN1CCN(c2nsc3ccccc23)CC1 (stereo not given) |  | > 100 | > 20 |  |  |  |  |  | 
9 | O=C1c2cc(Cl)c(Cl)cc2C(=O)N1CCCCN1CCN(c2ncccn2)CC1 | > 1000 | > 100 |  |  |  |  |  |  | 
10 | CC1(c2ccc(F)cc2)CC(=O)N(CCCN2CCN(c3ncccn3)CC2)C1=O (stereo not given) | > 1000 | > 100 | > 20 |  |  |  |  |  | 
11 | Cl.N#Cc1cccnc1N1CCN(CCCCN2C(=O)c3ccc([N+](=O)[O-])cc3C2=O)CC1 | > 1000 | 78 | > 20 |  |  |  |  |  | 
12 | N#Cc1cccnc1N1CCN(CCCCN2C(=O)CC(c3ccccc3)(c3ccccc3)C2=O)CC1 | > 1000 | > 100 | > 20 |  |  |  |  |  | 
13 | CC1(c2ccc(F)cc2)CC(=O)N(CCN2CCN(c3ncccn3)CC2)C1=O (stereo not given) | > 1000 | > 100 | > 20 |  |  |  |  |  | 
14 | CC1(C)CC(=O)N(CCCCN2CCN(c3ncccn3)CC2)C(=O)C1.Cl [GEPIRONE HYDROCHLORIDE] |  | 53 | 6.5 |  | 1 | 0.025 | 17.1 |  | 
15 | Cl.O=C1CC2(CCc3ccccc3C2)C(=O)N1CCCCN1CCN(c2ncccn2)CC1 (stereo not given) | 540 | 58 | 13 |  | 5 |  |  |  | 
16 | CC1(c2ccc(F)cc2)CC(=O)N(CCCCN2CCN(c3nsc4ccccc34)CC2)C1=O (stereo not given) | 120 | 100 | > 20 |  |  |  |  |  | 
17 | CC1(c2ccc(F)cc2)CC(=O)N(CCCCN2CCN(c3ncccn3)CC2)C1=O (stereo not given) | > 1000 | 56 | 11 | inactive |  |  |  |  | 
18 | O=C1c2c(Cl)c(Cl)c(Cl)c(Cl)c2C(=O)N1CCCCN1CCN(c2ncccn2)CC1 | > 1000 | > 100 | > 20 |  |  |  |  |  | 
19 | O=C1c2ccc([N+](=O)[O-])cc2C(=O)N1CCCCN1CCN(c2ncccn2)CC1 | > 1000 | 75 | > 20 |  |  |  |  |  | 
20 | Cl.O=C1CC2(CCCc3ccccc32)C(=O)N1CCCCN1CCN(c2ncccn2)CC1 (stereo not given) | > 1000 | 50 | > 20 | inactive |  |  |  |  | 
21 | Cl.O=C1C2CC=CCC2C(=O)N1CCCCN1CCN(c2ncccn2)CC1 (stereo not given) | > 1000 | > 100 |  |  |  |  |  |  | 
22 | Cl.N#Cc1cccnc1N1CCN(CCCCN2C(=O)CC3(CCCc4ccccc43)C2=O)CC1 (stereo not given) | 310 | 100 | > 20 |  |  |  |  |  | 
23 | Cl.O=C1CC2(CCCC2)CC(=O)N1CCCCN1CCN(c2ncccn2)CC1 [BUSPIRONE HYDROCHLORIDE] |  |  | 3.6 |  | 1 |  |  | 0.01 | inactive
